Data: ChEMBL document CHEMBL2046332, “Substrate analog studies of the ω-regiospecificity of Mycobacterium tuberculosis cholesterol metabolizing cytochrome P450 enzymes CYP124A1, CYP125A1 and CYP142A1” (Bioorg Med Chem, 2012)
Active and inactive are the calls of the source. No cut-off for these calls is given here.

Legend:
[1] = system: Mycobacterium tuberculosis; test: Activity of Mycobacterium tuberculosis CYP124A1 assessed as compound oxidation at 50 uM incubated for 1 hr at 25 degC by GC-MS method
Summary of the method: (§1)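 Each P450 (250 nM) was incubated with 50 μM substrate, 5 μg catalase, 50 μg/mL ferredoxin, 0.16 U/mL ferredoxin-NADP+ reductase, and an NADPH-regenerating system (1 mM glucose-6-phosphate, 2.4 U/mL G6P dehydrogenase, 5 mM MgCl2, 800 μM NADP+). Buffer was 50 mM potassium phosphate pH 7.5, 25 °C, 1 h. Quenched with HCl, extracted into hexanes, TMS-derivatised, GC-MS. Controls lacked P450 or NADPH.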

[2] = system: Mycobacterium tuberculosis; test: Activity of Mycobacterium tuberculosis CYP142A1 assessed as compound oxidation at 50 uM incubated for 1 hr at 25 degC by GC-MS method; summary of the method: as §1
[3] = target: T1, Steroid C26-monooxygenase (Mycobacterium tuberculosis, UniProt P9WPP1); test: Binding affinity to Mycobacterium tuberculosis CYP125A1 assessed as type 1a binding mode at > 0.05 to 0.2 uM by UV-visible spectrophotometry
T1 sequence (P9WPP1 whole entry): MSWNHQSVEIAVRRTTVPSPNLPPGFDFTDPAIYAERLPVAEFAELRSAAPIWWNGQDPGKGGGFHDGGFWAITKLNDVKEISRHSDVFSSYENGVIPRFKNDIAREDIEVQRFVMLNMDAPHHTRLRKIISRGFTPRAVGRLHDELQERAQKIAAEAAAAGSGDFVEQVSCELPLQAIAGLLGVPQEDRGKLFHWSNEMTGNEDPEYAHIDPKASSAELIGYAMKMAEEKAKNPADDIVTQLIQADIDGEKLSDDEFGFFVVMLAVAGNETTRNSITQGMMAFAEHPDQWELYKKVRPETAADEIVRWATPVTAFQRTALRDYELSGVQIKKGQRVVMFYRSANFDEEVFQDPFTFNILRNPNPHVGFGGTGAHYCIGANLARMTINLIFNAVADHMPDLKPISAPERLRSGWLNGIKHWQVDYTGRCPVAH
Summary of the method: (§2)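 Spectral titration of each P450 with steroid solubilised in methyl β-cyclodextrin. Ligand-induced low-spin/high-spin shifts were followed in the Soret region and at ~650 nm to assign binding type. Absolute spectra of the P450–steroid complexes were also examined.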

[4] = system: Mycobacterium tuberculosis; test: Binding affinity to Mycobacterium tuberculosis CYP142A1 assessed as type 1 binding mode at 0.05 to 0.2 uM by UV-visible spectrophotometry; summary of the method: as §2
[5] = system: Mycobacterium tuberculosis; test: Binding affinity to Mycobacterium tuberculosis CYP124A1 assessed as type 1 binding mode at 0.05 to 0.2 uM by UV-visible spectrophotometry; summary of the method: as §2
[6] = target: T1, Steroid C26-monooxygenase; test: Activity of Mycobacterium tuberculosis CYP125A1 assessed as relative apparent turnover number at 50 uM incubated for 1 hr at 25 degC by GC-MS method relative to cholesterol
[7] = system: Mycobacterium tuberculosis; test: Activity of Mycobacterium tuberculosis CYP124A1 assessed as relative apparent turnover number at 50 uM incubated for 1 hr at 25 degC by GC-MS method relative to cholesterol
[8] = target: T1, Steroid C26-monooxygenase; test: Activity of Mycobacterium tuberculosis CYP125A1 assessed as apparent turnover number at 50 uM incubated for 1 hr at 25 degC by GC-MS method; summary of the method: as §1
[9] = system: Mycobacterium tuberculosis; test: Activity of Mycobacterium tuberculosis CYP124A1 assessed as apparent turnover number at 50 uM incubated for 1 hr at 25 degC by GC-MS method; summary of the method: as §1
[10] = system: Mycobacterium tuberculosis; test: Activity of Mycobacterium tuberculosis CYP142A1 assessed as relative apparent turnover number at 50 uM incubated for 1 hr at 25 degC by GC-MS method relative to cholesterol
[11] = target: T1, Steroid C26-monooxygenase; test: Binding affinity to Mycobacterium tuberculosis CYP125A1 assessed as type 1 binding mode at 0.05 to 0.2 uM by UV-visible spectrophotometry; summary of the method: as §2
[12] = system: Mycobacterium tuberculosis; test: Activity of Mycobacterium tuberculosis CYP142A1 assessed as apparent turnover number at 50 uM incubated for 1 hr at 25 degC by GC-MS method; summary of the method: as §1
[13] = Binding affinity to Mycobacterium tuberculosis CYP124A1 by UV-visible spectrophotometry; details: read-out: Kd(app); summary of the method: as §2
[14] = target: T1, Steroid C26-monooxygenase; test: Binding affinity to Mycobacterium tuberculosis CYP125A1 by UV-visible spectrophotometry; details: read-out: Kd(app); summary of the method: as §2
[15] = system: Mycobacterium tuberculosis; test: Time dependent inhibition of Mycobacterium tuberculosis CYP142A1 at 50 uM incubated up to 3 hrs by HPLC
Summary of the method: (§3)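 P450 (5 μM) was pre-incubated with 50 μM test sterol in 50 mM potassium phosphate pH 7.5 with ferredoxin, reductase, catalase and NADPH-regenerating system. Controls received MβCD vehicle only. Aliquots taken over time were diluted twenty-fold into buffer with 50 μM cholest-4-en-3-one, spinach ferredoxin, reductase and 1 mM NADPH, run 10 min at 25 °C, and analysed by HPLC. Residual activity = % of control.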

[16] = system: Mycobacterium tuberculosis; test: Time dependent inhibition of Mycobacterium tuberculosis CYP124A1 at 50 uM incubated up to 3 hrs by HPLC; summary of the method: as §3

CC(Cl)CCC[C@@H](C)[C@H]1CC[C@H]2[C@@H]3CCC4=CC(=O)CC[C@]4(C)[C@H]3CC[C@]12C (mixture of isomers)
Activity [1]: Active | Activity [2]: Active

C[C@H](CCCBr)[C@H]1CC[C@H]2[C@@H]3CC=C4C[C@@H](O)CC[C@]4(C)[C@H]3CC[C@]12C
Activity [3]: Active | Activity [4]: Active | Activity [5]: Active

CSCCC[C@@H](C)[C@H]1CC[C@H]2[C@@H]3CC=C4C[C@@H](O)CC[C@]4(C)[C@H]3CC[C@]12C
Activity [3]: Active | Activity [4]: Active | Activity [5]: Active

CC(C)=CCC[C@@H](C)[C@H]1CC[C@H]2[C@@H]3CC=C4C[C@@H](O)CC[C@]4(C)[C@H]3CC[C@]12C [DESMOSTEROL]
Activity [6]: 47.5% | Activity [7]: 91.2% | Kcat(app) [8]: 0.2215 s⁻¹ | Kcat(app) [9]: 0.0228 s⁻¹ | Activity [10]: 41.4% | Activity [4]: Active | Activity [11]: Active | Kcat(app) [12]: 0.115 s⁻¹ | Activity [5]: Active

CC(C)CCC[C@@H](C)[C@H]1CC[C@H]2[C@@H]3CC[C@@H]4CC(=O)CC[C@]4(C)[C@H]3CC[C@]12C
Activity [1]: Active | Activity [2]: Active

C=C(C)CCC[C@@H](C)[C@H]1CC[C@H]2[C@@H]3CC=C4C[C@@H](O)CC[C@]4(C)[C@H]3CC[C@]12C
Kd [13]: 0.15 µM | Activity [6]: 37% | Activity [7]: 26.2% | Kcat(app) [8]: 0.178 s⁻¹ | Kcat(app) [9]: 0.00667 s⁻¹ | Activity [3]: Active | Activity [10]: 6.7% | Activity [4]: Active | Kd [14]: 0.25 µM | Kcat(app) [12]: 0.0183 s⁻¹ | Activity [5]: Active

CCC(C)CCC[C@@H](C)[C@H]1CC[C@H]2[C@@H]3CCC4=CC(=O)CC[C@]4(C)[C@H]3CC[C@]12C (mixture of isomers)
Activity [1]: Active | Activity [2]: Active

CC(C)=CCC[C@@H](C)[C@H]1CC[C@@]2(C)C3=C(CC[C@]12C)[C@@]1(C)CCC(=O)C(C)(C)[C@@H]1CC3
Activity [1]: Active | Activity [2]: Active

C=CCCC[C@@H](C)[C@H]1CC[C@H]2[C@@H]3CC=C4C[C@@H](O)CC[C@]4(C)[C@H]3CC[C@]12C
Activity [6]: 8% | inhibition [15]: inactive | Activity [7]: 1.9% | Kcat(app) [8]: 0.0367 s⁻¹ | Kcat(app) [9]: 0.0005 s⁻¹ | inhibition [16]: inactive | Activity [10]: 6.7% | Activity [4]: Active | Activity [11]: Active | Kcat(app) [12]: 0.0183 s⁻¹ | Activity [5]: Active

C=C(C)CCC[C@@H](C)[C@H]1CC[C@H]2[C@@H]3CCC4=CC(=O)CC[C@]4(C)[C@H]3CC[C@]12C
Activity [1]: Active | Activity [2]: Active

CCC(C)CCC[C@@H](C)[C@H]1CC[C@H]2[C@@H]3CC=C4C[C@@H](O)CC[C@]4(C)[C@H]3CC[C@]12C (mixture of isomers)
Activity [6]: 68.1% | Kcat(app) [8]: 0.317 s⁻¹ | Activity [10]: 58.7% | Activity [4]: Active | Activity [11]: Active | Kcat(app) [12]: 0.163 s⁻¹ | Activity [5]: Active

CC(Cl)CCC[C@@H](C)[C@H]1CC[C@H]2[C@@H]3CC=C4C[C@@H](O)CC[C@]4(C)[C@H]3CC[C@]12C (mixture of isomers)
Activity [6]: 26% | Activity [7]: 29.8% | Kcat(app) [8]: 0.122 s⁻¹ | Kcat(app) [9]: 0.0075 s⁻¹ | Activity [10]: 53.7% | Activity [4]: Active | Activity [11]: Active | Kcat(app) [12]: 0.15 s⁻¹ | Activity [5]: Active

CC(C)CCC[C@@H](C)[C@H]1CC[C@H]2[C@@H]3CCC4=CC(=O)CC[C@]4(C)[C@H]3CC[C@]12C [4-CHOLESTEN 3-ONE]
Activity [1]: Active | Activity [4]: Active | Activity [11]: Active | Activity [2]: Active | Activity [5]: Active

CC(C)CCC[C@@H](C)[C@H]1CC[C@H]2[C@@H]3CC[C@@H]4C[C@@H](O)CC[C@]4(C)[C@H]3CC[C@]12C [COPROSTANOL]
Activity [6]: 50.9% | Activity [7]: 68.4% | Kcat(app) [8]: 0.2373 s⁻¹ | Kcat(app) [9]: 0.0172 s⁻¹ | Activity [10]: 43.1% | Activity [4]: Active | Activity [11]: Active | Kcat(app) [12]: 0.12 s⁻¹ | Activity [5]: Active

CC(Br)CCC[C@@H](C)[C@H]1CC[C@H]2[C@@H]3CCC4=CC(=O)CC[C@]4(C)[C@H]3CC[C@]12C (mixture of isomers)
Activity [1]: Active | Activity [2]: Active

C[C@H](CCCBr)[C@H]1CC[C@H]2[C@@H]3CCC4=CC(=O)CC[C@]4(C)[C@H]3CC[C@]12C
Activity [1]: Active | Activity [2]: Active

CC(Br)CCC[C@@H](C)[C@H]1CC[C@H]2[C@@H]3CC=C4C[C@@H](O)CC[C@]4(C)[C@H]3CC[C@]12C (mixture of isomers)
Activity [6]: 65.1% | Activity [7]: 67.3% | Kcat(app) [8]: 0.3037 s⁻¹ | Kcat(app) [9]: 0.0168 s⁻¹ | Activity [10]: 107% | Activity [4]: Active | Activity [11]: Active | Kcat(app) [12]: 0.299 s⁻¹ | Activity [5]: Active

CC(C)CCC[C@@H](C)[C@H]1CC[C@H]2[C@@H]3CC=C4C[C@@H](O)CC[C@]4(C)[C@H]3CC[C@]12C [CHOLESTEROL]
Kcat(app) [8]: 0.467 s⁻¹ | Kcat(app) [9]: 0.025 s⁻¹ | Activity [4]: Active | Activity [11]: Active | Kcat(app) [12]: 0.278 s⁻¹ | Activity [5]: Active

CSCCC[C@@H](C)[C@H]1CC[C@H]2[C@@H]3CCC4=CC(=O)CC[C@]4(C)[C@H]3CC[C@]12C
Activity [1]: Active | Activity [2]: Active

CC(C)=CCC[C@@H](C)[C@H]1CC[C@@]2(C)C3=C(CC[C@]12C)[C@@]1(C)CC[C@H](O)C(C)(C)[C@@H]1CC3 [LANOSTEROL]
Activity [6]: 37% | Kcat(app) [8]: 0.1728 s⁻¹ | Activity [10]: 132% | Activity [4]: Active | Activity [11]: Active | Kcat(app) [12]: 0.368 s⁻¹ | Activity [5]: Active

CCCCC[C@@H](C)[C@H]1CC[C@H]2[C@@H]3CC=C4C[C@@H](O)CC[C@]4(C)[C@H]3CC[C@]12C
Activity [6]: 18% | Activity [7]: 48.6% | Kcat(app) [8]: 0.085 s⁻¹ | Kcat(app) [9]: 0.0117 s⁻¹ | Activity [10]: 11.7% | Activity [4]: Active | Activity [11]: Active | Kcat(app) [12]: 0.0317 s⁻¹ | Activity [5]: Active

CCCCC[C@@H](C)[C@H]1CC[C@H]2[C@@H]3CCC4=CC(=O)CC[C@]4(C)[C@H]3CC[C@]12C
Activity [1]: Active | Activity [2]: Active

CC(C)=CCC[C@@H](C)[C@H]1CC[C@H]2[C@@H]3CCC4=CC(=O)CC[C@]4(C)[C@H]3CC[C@]12C
Activity [1]: Active | Activity [2]: Active

C=CCCC[C@@H](C)[C@H]1CC[C@H]2[C@@H]3CCC4=CC(=O)CC[C@]4(C)[C@H]3CC[C@]12C
Activity [1]: Active | Activity [2]: Active
